High-throughput results (PubChem)
VIM-2 inh: VIM-2 metallo-beta-lactamase inhibitors, primary screen, biochemical, epi-absorbance readout, Pseudomonas aeruginosa enzyme | inhibition, % at 5.6 µM | purified VIM-2, nitrocefin hydrolysis, epi-absorbance fluorescence | 0.89% of 290,000 active;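 active means inhibition above the mean of all tested compounds plus 3 SD, cutoff set per screening run, cut at about 7.5% in these data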;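 further: red hydrolysis product quenches plate fluorescence so inhibitors raise well fluorescence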
DNA FID counter: compounds displacing fluorescent DNA intercalator, primary screen, artefact control for HCV NS3 helicase inhibitor project, biochemical, FID fluorescence | DNA fluorescent intercalator displacement | inhibition, % at 7.9 µM | 0.17% of 290,000 active | AID 1845, 2009; in the data active means inhibition above about 37%;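 further: higher means more ethidium bromide displaced from hairpin DNA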
SUMO Mot1 rescue: yeast Mot1-301 growth rescue at high temperature, primary screen, SUMOylation pathway inhibitor project, S. cerevisiae, ATP luminescence, 38.5C; S. cerevisiae Mot1-301 growth rescue; percent above DMSO median, 100 means doubled; growth rescue, % at 18.8 µM; 1% of 320,000 active; AID 2716, 2010;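 active means every valid replicate shows activation above 250% relative to neutral control wells; inactive means the rest, any valid replicate at or below 250%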
NALP1 inh: NALP1 inflammasome inhibitors in reconstituted yeast, colorimetric, S. cerevisiae, triplicate retest. S. cerevisiae NALP1/ASC/caspase-1 growth, X-gal OD620, 72 h. inhibition, % at 10 µM. 0.61% of 280,000 active; in the data active means inhibition mostly above about 24%, no sharp cut-off; inactive means mostly below about 32%
UBC9 SUMO inh: inhibitors of in vitro SUMOylation cascade, primary screen, biochemical, HTRF, uHTS. SUMO-conjugating enzyme UBC9 (Homo sapiens), P63279. HTRF SUMOylation assay, SAE1/SAE2 + UBC9. inhibition, % at 35 µM. 0.36% of 290,000 active. AID 2006, 2009; in the data active means inhibition above about 50%, passing the limit was not always enough
Target sequence (P63279 whole entry, looked up): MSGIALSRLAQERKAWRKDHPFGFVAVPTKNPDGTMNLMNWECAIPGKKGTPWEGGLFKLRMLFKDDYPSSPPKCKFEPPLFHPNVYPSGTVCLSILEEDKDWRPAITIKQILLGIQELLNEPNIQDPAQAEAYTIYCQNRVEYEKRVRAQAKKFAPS
IMP-1 inh: IMP-1 metallo-beta-lactamase inhibitors, primary screen, biochemical, epi-absorbance readout, Pseudomonas aeruginosa enzyme; metallo-beta-lactamase IMP-1 (Pseudomonas aeruginosa); 0.45% of 290,000 active; inhibition, % at 5.6 µM; purified IMP-1, nitrocefin hydrolysis, epi-absorbance fluorescence;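 active means inhibition above the mean plus 3 SD of all compounds in the same screening run, cut at about 4.5% in these data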
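System – purified recombinant IMP-1 beta-lactamase · Input – IMP-1 dispensed at 0.2 nM · Timing – 15 min preincubation plus 25 min reaction at 25 °C · Signal – Epi-absorbance fluorescence, 480 nm excitation, 530 nm emission · Measure – percent IMP-1 inhibition derived from blank-referenced optical density · Controls – Enzyme-plus-DMSO low control, enzyme-free DMSO high control · Replication – singlicate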
Large screens that a line does not name were inactive. An excerpt weighted towards active compounds, which were near 2.9% of everything screened.

CN(Cc1ccno1)Cc1cn(Cc2ccccc2)nc1-c1ccc2c(c1)OCO2	NALP1 inh 29
FCCCOc1ccc(-c2ccnc(-c3ccccc3)n2)cc1	IMP-1 inh 5.1
COc1ccc(-n2ncc3c(NCCCN4CCOCC4)ncnc32)cc1	none
CCCCNS(=O)(=O)c1ccc2nc(-c3cccnc3)cc(C(=O)NC3CCCC3)c2c1	none (no result: NALP1 inh)
CCN(CC)C(=O)CSc1nnc(-c2cc3ccccc3cc2O)n1CC	VIM-2 inh 10
Cc1cc(C)cc(Nc2cc(C)nc3nc(C)nn23)c1	VIM-2 inh 22
COc1ccc(CNC(=O)CNC(=O)CNS(=O)(=O)c2ccc(C)c(C)c2)cc1	none
COc1cc2ncnc(NCCCN3CCOCC3)c2cc1OC	DNA FID counter 76 (no result: NALP1 inh)
CCOc1ccc(CN2CCC(n3nccc3NC(=O)CCCc3ccccc3)CC2)cc1	DNA FID counter 38
O=C(N/N=C/c1ccc(OC(F)F)cc1)c1ccc(CSc2nc3ccccc3[nH]2)cc1	none
Cc1nn(C)cc1CN(C)C(=O)c1cc(-c2ccccc2)nc2ccc(Br)cc12	none
O=C(NNC(=O)c1ccc(Oc2cc(Cl)cc(Cl)c2)o1)c1ccccc1	none
O=C(Nc1ccccc1Cl)C1CCN(S(=O)(=O)c2cccc3nonc23)CC1	NALP1 inh 37.2
CCc1nnc(NC(=O)CSc2nnc(-c3ccc(O)cc3)n2C)s1	none
O=C(COc1ccc(Cl)cc1Cl)Nc1ccc(C(=O)Nc2ccccc2C(=O)O)cc1	UBC9 SUMO inh 59
N#Cc1c(NC(=O)c2ccccc2Cl)n(Cc2ccccc2)c2nc3ccccc3nc12	UBC9 SUMO inh 100
O=[N+]([O-])c1ccc(N2CCN(CCOCCO)CC2)c([N+](=O)[O-])c1	none
COc1ccc(S(=O)(=O)Nc2c(C)n(C)n(-c3ccccc3)c2=O)c(Cl)c1Cl	none
Cc1nn(CCC#N)c(NC(=O)c2ccc(Cl)cc2Cl)c1P(=O)(Nc1ccc([N+](=O)[O-])cc1)N1CCOCC1 (stereo not drawn)	none
CN(C)[C@@H]1C(=O)C(C(=O)NCN2CCCC2)=C(O)[C@@]2(O)C(=O)C3=C(O)c4c(O)cccc4[C@@](C)(O)C3CC12 (stereo partly drawn)	UBC9 SUMO inh 77, IMP-1 inh 5.7 (no result: SUMO Mot1 rescue)
O=C(Nc1nccs1)c1ccc(-c2ccc([N+](=O)[O-])cc2)o1	NALP1 inh 32
O=C(NCc1ccc2[nH]c3c(c2c1)CCCC3)N1CCOCC1	none
Cc1ccc(S(=O)(=O)NNC(=O)C2COc3ccccc3O2)cc1C (stereo not drawn)	NALP1 inh 40
CC1CN(Cc2cc(=O)n3ccsc3n2)CC(C)O1 (stereo not drawn)	SUMO Mot1 rescue 278
Cc1cnc(NC(=O)Cc2ccc(C)c(C)c2)s1	IMP-1 inh 8.7
O=C(NNS(=O)(=O)c1ccc(F)cc1)c1cc2ccccc2cc1O	none
COc1ccc(-c2cc(C)no2)cc1S(=O)(=O)NCC1CCN(Cc2cc(C)ccc2C)CC1	none
COc1ccc2c(c1)c(/C=C/c1cc[n+](C)cc1)cn2C	VIM-2 inh 9.7
Cc1c(OCC(=O)N2CCC(C(=O)O)CC2)ccc2c3c(c(=O)oc12)CCCC3	none
Oc1ccc(/C=N/N2CCN(c3ccccn3)CC2)cc1	none
C=CCn1c(=O)c(C(=O)Nc2ccccc2S(N)(=O)=O)c(O)c2ccccc21	none
CC(C)CN(CC(C)C)c1ccc(/C=N/n2cnnc2)cc1[N+](=O)[O-]	none
Cc1nccc(-c2cc(-c3ccc(Cl)cc3Cl)no2)n1	SUMO Mot1 rescue 328.4
NC1=NC(=O)S/C1=C\c1ccc(F)cc1	none
c1ccc2c(CSc3ncnc4nc[nH]c34)cccc2c1	SUMO Mot1 rescue 295
CCc1ccc(NC(=O)CCn2nc(C)c(S(=O)(=O)N3CCCCC3)c2C)cc1	none
CNC[C@@H](CC1CCCCC1)NC[C@H](CC(C)C)NCCc1cccc(C(F)(F)F)c1	none
CCCCOc1ccc(CC2CCC(=O)NC2=O)cc1 (stereo not drawn)	SUMO Mot1 rescue active
CCOc1ccc(NC(=O)CN(c2ccc(OC)c(OC)c2)S(=O)(=O)c2ccc(C)cc2)cc1	none
O=C(Cn1cncn1)N/N=C/c1cccc(Cl)c1	none (no result: NALP1 inh)
CCc1cc(C(=O)N2CCN(c3ccccc3OC)CC2)sc1C	none
CC(C)CN(C(=O)COC(=O)c1nc(Cl)ccc1Cl)c1c(N)n(Cc2ccccc2)c(=O)[nH]c1=O	none
CC(C)C1OC2c3cccc4cccc(c34)C2N1c1ccccc1 (stereo not drawn)	IMP-1 inh 4.6
Cc1ccc(N/C=C(\C2OC(=O)c3ccccc32)[N+](=O)[O-])c(C)c1 (stereo not drawn)	none
COc1ccc(Cl)cc1Nc1nc(-c2sc(NC(=O)C(C)(C)C)nc2C)cs1	IMP-1 inh 18.2
Cc1ccc(C(=O)Nn2cnc3ccccc3c2=O)cc1C	none
COc1ccc(-c2cc(=O)oc3cc(O)ccc23)cc1	VIM-2 inh 8.6
Cc1ccc(S(=O)(=O)NC(=O)Nc2ccc(OC(F)F)cc2)cc1	NALP1 inh 36
CN1CCC(NCCC(c2ccc(F)cc2)c2ccc(Cl)cc2)CC1 (stereo not drawn)	DNA FID counter 42.0
CC(=O)NC1(c2ccccc2)CCN(c2cc(C)nc(-c3ccccc3)n2)CC1	NALP1 inh 39.9
CCOC(=O)c1ccc(N2C(=O)CC(Sc3nnc(C)s3)C2=O)cc1 (stereo not drawn)	NALP1 inh 39.6
Cc1cc(NC(=O)Nc2cccc(C(F)(F)F)c2)n(C)n1	NALP1 inh 32
CCN(CC)CCCNC(=O)c1ccc2c(SCC(=O)O)c3c(nc2c1)CCC3	none
Cc1c(OCC(=O)N[C@@H](Cc2ccccc2)C(=O)O)ccc2c1oc(=O)c1ccccc12	VIM-2 inh 12
Cc1ccc(C)c(N(CC(=O)NC2CCCC2)C(=O)c2csnn2)c1	none
NC(=O)NC(=O)COC(=O)CCCCCNS(=O)(=O)c1ccc2c(c1)OCCO2	none
COc1ccc(CNCCC(c2ccccc2)c2ccc3c(c2)OCO3)cc1 (stereo not drawn)	NALP1 inh 27.3
CCOC(=O)C1=C(COC(=O)/C=C/c2cc(Br)ccc2F)NC(=O)NC1C (stereo not drawn)	none (no result: VIM-2 inh, DNA FID counter, NALP1 inh, UBC9 SUMO inh, IMP-1 inh)
COc1cc(/C=C(\CCC(=O)O)c2nc3ccccc3s2)ccc1OCC(=O)Nc1c(Cl)cccc1Cl	none (no result: VIM-2 inh, DNA FID counter, NALP1 inh, UBC9 SUMO inh, IMP-1 inh)
O=C1C=CC(=O)N1CCCCCCN1C(=O)C=CC1=O	NALP1 inh 112
Cc1c(C)[n+](=O)c2c(n1[O-])C(Br)CCC2Br (stereo not drawn)	none
COc1ccc(C(=O)C(CN2CCCC2)c2ccccc2)cc1 (stereo not drawn)	none
CCC(C)CCN1C(N(C)C)=NC[C@@H]1C (stereo partly drawn)	SUMO Mot1 rescue 318 (no result: VIM-2 inh, DNA FID counter, NALP1 inh, UBC9 SUMO inh, IMP-1 inh)
CCc1ccc2oc(C(=O)N3CCN(C)CC3)cc(=O)c2c1	none
